In the library only some 4% were active in any assay of this set; here they are far more common.
CHOP UPR activ = activators of apoptotic arm of unfolded protein response (CHOP); CHO-CHOP luciferase reporter, UPR activation, luminescence; percent of tunicamycin response over DMSO baseline; activation, % at 10 µM; 330,000 tested, 0.34% active; AID 449763;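 active = at 10 µM dose, activation of 40% or more, normalized to positive control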;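 also: 100% = tunicamycin at 10 µg/mL and 0% = DMSO alone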
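Assay system: CHO cells with stable CHOP pathway luciferase reporter; Buffer or medium: F12 plus 10% serum; Times: 16-18 h cell attachment, then 6 h compound exposure, 37 °C; Signal: luciferase luminescence; Read-out basis: percent activation relative to tunicamycin control; Control set: tunicamycin high control, DMSO low control.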
Mdm2 MdmX PPI = inhibitors of human Mdm2/MdmX interaction; O15151+Q00987; SaOS-2 split-luciferase Mdm2/MdmX complementation, luminescence; inhibition, % at 8 µM; 330,000 tested, 3% active;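 active = inhibition of at least 50% at 8 µM in the primary screen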
Exocytosis inh = lytic granule exocytosis inhibition | TALL-104 LAMP-1 surface exposure, flow cytometry; cells stimulated with thapsigargin and PMA | inhibition, % at 10 µM | 360,000 tested, 0.66% active | AID 651702;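 active = inhibition above about 55%, limit read from the data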
UPR XBP1 act = activators of adaptive arm of unfolded protein response (XBP1) | CHO-XBP1 luciferase reporter, IRE1-XBP1 UPR activation, luminescence; percent of tunicamycin response, DMSO as zero | 330,000 tested, 0.33% active | activation, % at 20 µM;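 active = versus positive control, 20 µM dose yields 30% or more activation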;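 also: 100% = tunicamycin at 10 µg/mL and 0% = DMSO only wells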
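Material: CHO-XBP1 cells stably carrying IRE1-XBP1-driven luciferase reporter | Medium: F12 with 10% serum | Compound dosing: 20 µM single concentration, DMSO 1% | Incubation: Overnight seeding at 37 °C, 6 h compound treatment at 37 °C | Detection: Steady-Glo luminescence read | Read-out basis: % activation of reporter signal versus tunicamycin and DMSO controls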
ABHD5-PLIN5 inh = inhibitors of human ABHD5-perilipin-5 interaction | AID 602281 | Split G. princeps luciferase complementation, luminescence, 4 h | inhibition, % at 4 µM | 360,000 tested, 0.78% active | Q00G26+Q8WTS1;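 active = inhibition above the mean inhibition across every tested compound plus 3 SD, cut at about 22% in these data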;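 also: 0% = DMSO only wells and the 100% control is not disclosed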
Target sequence (Q00G26 whole entry, looked up): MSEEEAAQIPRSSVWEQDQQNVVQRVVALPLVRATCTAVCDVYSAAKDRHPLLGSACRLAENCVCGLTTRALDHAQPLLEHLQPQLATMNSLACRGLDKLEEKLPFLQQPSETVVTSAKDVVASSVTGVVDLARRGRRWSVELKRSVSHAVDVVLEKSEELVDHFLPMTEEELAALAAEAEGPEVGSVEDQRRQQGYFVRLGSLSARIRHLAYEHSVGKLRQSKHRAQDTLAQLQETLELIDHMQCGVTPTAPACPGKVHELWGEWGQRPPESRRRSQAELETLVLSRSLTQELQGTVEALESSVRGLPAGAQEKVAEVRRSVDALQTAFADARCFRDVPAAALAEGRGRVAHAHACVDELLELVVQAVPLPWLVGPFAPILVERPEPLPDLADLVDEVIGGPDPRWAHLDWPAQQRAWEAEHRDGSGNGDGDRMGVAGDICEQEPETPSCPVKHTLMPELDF
Target sequence (Q8WTS1 whole entry, looked up): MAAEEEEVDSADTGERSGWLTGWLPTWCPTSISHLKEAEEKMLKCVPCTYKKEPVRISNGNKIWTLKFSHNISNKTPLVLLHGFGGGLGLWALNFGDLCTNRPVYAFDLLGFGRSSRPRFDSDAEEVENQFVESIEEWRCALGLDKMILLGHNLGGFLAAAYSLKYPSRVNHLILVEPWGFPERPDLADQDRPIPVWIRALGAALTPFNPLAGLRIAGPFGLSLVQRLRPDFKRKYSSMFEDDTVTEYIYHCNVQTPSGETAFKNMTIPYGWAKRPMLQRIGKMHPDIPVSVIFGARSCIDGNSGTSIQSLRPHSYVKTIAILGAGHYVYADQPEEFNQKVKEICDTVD
Mdm2-MdmX conf = confirmation of human Mdm2/MdmX interaction inhibitors. 10,000 tested, 55% active. Mdm2-MdmX binding, luminescent assay. inhibition, % at 8 µM. AID 489028. shares compounds with Mdm2 MdmX PPI; in the data active = inhibition above about 40%
Full FLuc ctr = counter-screen for Mdm2/MdmX inhibitors: full-length luciferase | shares compounds with Mdm2 MdmX PPI | SaOS-2 full-length luciferase counterscreen, luminescence | inhibition, % at 8 µM | 6,200 tested, 77% active;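 active = mean inhibition at 8 µM reaching about 37%, which flags the compound as non-specific, limit read from the data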;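 also: p53-null SaOS-2 cells with luciferase driven by a doxycycline-inducible promoter; compound on cells about two nights before reading with doxycycline added after day one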
Numbers without * were called inactive; . = not tested or not shown.

SMILES | CHOP UPR activ | Mdm2 MdmX PPI | Exocytosis inh | UPR XBP1 act | ABHD5-PLIN5 inh | Mdm2-MdmX conf | Full FLuc ctr
COc1ccc(C(=O)NNC(=S)NC(=O)c2ccco2)cc1 | -1.8 | 10.9 | 0.3 | -0.7 | 11.0 | . | .
CN(C)S(=O)(=O)c1ccc(N2CCCC2)c(C(=O)Nc2nc3ccc(F)cc3s2)c1 | 11.2 | 33.4 | 0.5 | 29.9 | 6.5 | . | .
O=C(CN(c1cccc(C(F)(F)F)c1)S(=O)(=O)c1ccc(Cl)c([N+](=O)[O-])c1)NCc1ccccc1Cl | 37.8 | 73.0* | 7.1 | 4.4 | 5.7 | 32.0 | 102.7*
COc1cc(C(=O)Nc2ccc3c(c2)CCN3C(C)=O)cc(OC)c1OC | 1.5 | 59.3* | 0.6 | 4.5 | 1.6 | 58.8* | 62.0*
COc1cccc(/C=N/NC(=O)c2[nH]c(C)c(C(=O)N/N=C/c3cccc(OC)c3O)c2C)c1O | 3.5 | 62.0* | 2.0 | -2.2 | 6.2 | 42.5* | 70.0*
O=C(CCS(=O)(=O)c1ccc(Cl)cc1)Nc1nc(-c2ccncc2)cs1 | 0.6 | 96.6* | 8.7 | -6.1 | -1.4 | 55.5* | 25.6
Cn1c2ccccc2c2cc(/C=N/NC(=O)c3ccc(N)cc3)ccc21 | 1.4 | 19.2 | 21.7 | 0.9 | -6.8 | . | .
CCOC(=O)c1cc2c(ccn2C)n1Cc1cc(C)ccc1C | -1.0 | 4.4 | -0.4 | -0.5 | -11.5 | . | .
CCOc1ccc(OCC)c(NC(=O)CN2CCN(c3cccc(C)c3)C(C)C2)c1 (stereo not given) | 0.7 | 53.0* | -2.6 | 0.6 | 3.6 | 64.2* | 46.4*
CCOc1ccc(NC(=O)CN2C(=O)/C(=C3\SC(=S)N(C4CCS(=O)(=O)C4)C3=O)c3ccccc32)cc1 (stereo not given) | . | . | -0.6 | . | 1.5 | . | .
CC1=C(C(=O)N(C(C)C)C(C)C)CC(CC(=O)NC2CC2)C(=O)N1Cc1ccc(C(C)(C)C)cc1 (stereo not given) | . | . | -11.6 | . | -5.2 | . | .
Cc1cc(C(=O)Nc2ccccc2C(=O)N2CCCCC2)ccc1[N+](=O)[O-] | 1.4 | -4.2 | -5.2 | -2.1 | -4.5 | . | .
COc1cc(CNCCCN2CCOCC2)ccc1OCC(=O)Nc1cccc(C(F)(F)F)c1 | -0.5 | 43.8 | 16.9 | -0.2 | 7.0 | . | .
CCn1c2ccccc2c2cc(NC(=O)CNCc3ccccc3OC)ccc21 | 0.7 | 57.2* | 21.2 | 4.0 | 6.2 | 56.0* | 81.2*
CS(=O)(=O)n1nc(-c2ccc(Cl)cc2)nc1N | 1.5 | -1.9 | -0.6 | 4.0 | -1.7 | . | .
CCCCn1c(=N)n(CC(=O)c2ccc([N+](=O)[O-])cc2)c2ccccc21 | 0.4 | 54.9* | . | 2.5 | . | 15.5 | .
O=C(CCl)Nc1ccccc1Sc1ccccc1 | 0.7 | 13.1 | 0.6 | 2.2 | 6.2 | . | .
CNC(=O)N(O)C1N(/N=C/c2ccccc2OC)C(=S)SC1(C)C (stereo not given) | 1.9 | 23.5 | 0.3 | 6.7 | 6.5 | . | .
Cn1nc(-c2ccc(Cl)cc2)nc2c(=O)n(C)c(=O)nc1-2 | -9.3 | 82.6* | . | -4.1 | . | 79.6* | 19.8
COc1cccc2c1C(=O)c1c(O)c3c(c(O)c1C2=O)C[C@](O)(C(C)=O)C[C@H]3O[C@@H]1C[C@@H](N)[C@@H](O)[C@@H](C)O1 | -5.8 | 100.4* | 26.7 | -7.0 | 10.8 | 99.8* | -0.8
CSc1ccc(/C=N/n2c(C)nnc2C)cc1 | -1.2 | -8.4 | -0.1 | -3.0 | -0.6 | . | .
COc1ccc(-c2nn(-c3ccccc3)cc2C(=O)NC(=S)Nc2cc(Cl)ccc2Cl)cc1 | 0.7 | 73.7* | -2.7 | 2.8 | 9.8 | 43.5* | 51.0*
CCOc1ccc(C(=O)N2CCCC(c3nc(-c4cccs4)no3)C2)cc1 (stereo not given) | -2.7 | 15.2 | -7.8 | -1.0 | -9.7 | . | .
COc1cccc(NC(=O)c2ccc(CN3CCN(c4ccccc4)CC3)cc2)c1 | -0.5 | 57.2* | 1.2 | -1.8 | 1.0 | 32.4 | .
CCOC(=O)C1CCN(C(=O)C2(NC(=O)NC3CCCCC3)CCCCC2)CC1 | -0.6 | -25.4 | 2.4 | -0.2 | 0.4 | . | .
SMILES | CHOP UPR activ | Mdm2 MdmX PPI | Exocytosis inh | UPR XBP1 act | ABHD5-PLIN5 inh | Mdm2-MdmX conf | Full FLuc ctr
Cc1ccc(C(=O)N/C(=C/c2ccc(-c3ccc([N+](=O)[O-])cc3)o2)C(=O)NCCCN(C)C)cc1 | 0.9 | 63.6* | 0.7 | -0.8 | 15.6 | 25.6 | .
O=C(c1cc(-c2ccccc2)nn1-c1ccccc1)N1CCN(S(=O)(=O)c2cccc(F)c2)CC1 | 2.5 | 38.3 | 12.6 | 0.1 | 20.9 | . | .
COc1cc(CN2CCC(C(=O)NC(c3ccc(F)cc3)c3ccc4ccccc4n3)CC2)cc(OC)c1 (stereo not given) | . | . | 13.6 | . | 7.4 | . | .
COc1ccc(C(=O)Nc2cccc3c2CCCC3)cc1 | 2.7 | 51.1* | -3.8 | -3.9 | 3.6 | 34.6 | 73.8*
CC(C)OC(=O)c1cc2c(ccn2C)n1CC(=O)N(Cc1ccccc1)c1ccccc1 | 3.3 | 86.3* | 1.2 | 0.5 | -5.7 | 53.8* | 64.8*
COc1cccc(C(=O)Nc2ccc(N3CCN(C(=O)c4cccs4)CC3)cc2)c1 | -0.1 | 60.6* | -10.3 | 0.6 | -0.4 | 57.2* | 60.3*
CCC1(c2ccccc2)NC(=O)N(CC(=O)Nc2cc(S(=O)(=O)N3CCCCCC3)ccc2OC)C1=O (stereo not given) | 4.5 | 51.3* | 1.9 | -5.0 | 0.5 | 42.6* | 78.4*
CC(=O)c1cccc(NC(=O)Nc2cccnc2)c1 | 0.1 | 54.3* | -3.4 | -0.7 | 3.9 | 49.5* | 27.6
O=C(COC(=O)c1nc(Cl)ccc1Cl)Nc1ccc2[nH]c(=O)[nH]c2c1 | -0.2 | 23.4 | 7.1 | -1.8 | -6.3 | . | .
COc1ccccc1/C=N/NC(=O)c1cccc(OC(F)(F)C(F)F)c1 | 6.0 | 12.5 | -2.6 | 1.2 | -6.6 | . | .
Cn1c(SCC(=O)Nc2cccc(C(=O)O)c2)nnc1-c1cc2cc(Br)ccc2o1 | 1.2 | -7.9 | -2.2 | 0.2 | -4.3 | . | .
CCOC(=O)c1cnc(-n2nc(C)cc2C)nc1NCCO | -1.8 | 9.4 | -0.5 | -0.1 | -8.8 | . | .
COCCN(C(=O)CCl)C(C(=O)NC1CCCCC1)c1ccccc1C (stereo not given) | 7.6 | 97.2* | 5.6 | -1.7 | 6.8 | 72.2* | 37.9*
CCOC(=O)c1nc(Nc2cccc(C)c2)c2ccccc2n1 | -0.9 | 4.3 | -2.3 | -2.0 | -0.6 | . | .
CCCCOc1ccc(/C=N/NC(=O)c2nnn(-c3nonc3N)c2CN2CCCCCC2)cc1 | -1.3 | -14.7 | 5.3 | -0.3 | 5.1 | . | .
CCCCNC(=O)C(c1ccc(OCC(=O)OC)c(C(=O)OC)c1)N(CCOC)C(=O)CCCCCN1C(=O)NC(c2ccc(-c3ccccc3)cc2)C(C(=O)OCc2ccccc2)=C1C (stereo not given) | 1.3 | 100.3* | . | -2.5 | . | 65.8* | 10.9
C/C(=N\NC(=O)c1ccoc1C)c1ccccc1 | 4.6 | -61.2 | -2.3 | -1.9 | -3.3 | . | .
CC(C)c1ccc(O)c(=O)cc1 | . | . | -2.2 | . | -2.3 | . | .
COc1ccc(CCNC(=O)c2c(O)c3cccc4c3n(c2=O)CC4)cc1OC | 1.5 | 23.8 | -3.4 | 3.4 | 4.9 | . | .
CCOc1ccc(-c2csc(/C(C#N)=C\c3ccc(O)c([N+](=O)[O-])c3)n2)cc1 | 6.1 | 96.4* | 31.8 | 2.9 | -5.3 | 82.9* | 51.5*
